According to ChEMBL document CHEMBL1143382, “Discovery of chiral cyclopropyl dihydro-alkylthio-benzyl-oxopyrimidine (S-DABO) derivatives as potent HIV-1 reverse transcriptase inhibitors with high activity against clinically relevant mutants” (J Med Chem, 2009):

How the values were obtained:
[1] = tested on: Human immunodeficiency virus 1; test: Antiviral activity against wild type HIV1 NL4-3 infected in human MT4 cells after 5 days by MTT assay; assay type: functional, organism-based; conditions: Human immunodeficiency virus 1, NL4-3, MT4, 120 h
[2] = tested on: Human immunodeficiency virus 1; test: Antiviral activity against HIV1 reverse transcriptase K103N mutant infected in human MT4 cells after 5 days by MTT assay; assay type: functional, organism-based; conditions: Human immunodeficiency virus 1, MT4, 120 h
How it was run: (§1)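 MT-4 lymphoid cells infected with the HIV-1 strain carrying the indicated RT mutation in the presence of varying compound concentrations. Viable cells counted by tetrazolium (MTT) colorimetric read-out at day 5 post-infection. […] Mock-infected cells were used for cytotoxicity. Values are means of at least two experiments.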

[3] = tested on: Human immunodeficiency virus 1; test: Antiviral activity against HIV1 reverse transcriptase Y181C mutant infected in human MT4 cells after 5 days by MTT assay; assay type: functional, organism-based; conditions: Human immunodeficiency virus 1, MT4, 120 h; how it was run: as §1
[4] = tested on: Human immunodeficiency virus 1; test: Antiviral activity against HIV1 reverse transcriptase Y188L mutant infected in human MT4 cells after 5 days by MTT assay; assay type: functional, organism-based; conditions: Human immunodeficiency virus 1, MT4, 120 h; how it was run: as §1
[5] = Cytotoxicity against human MT4 cells by MTT assay; assay type: cell-based
[6] = biological target: Human immunodeficiency virus type 1 reverse transcriptase (Human immunodeficiency virus 1) (UniProt Q72547)
[7] = tested on: Human immunodeficiency virus type 1 reverse transcriptase (Human immunodeficiency virus 1), Q72547 [K103N]
[8] = tested on: Human immunodeficiency virus type 1 reverse transcriptase (Human immunodeficiency virus 1), Q72547 [Y181I]
[9] = biological target: Human immunodeficiency virus type 1 reverse transcriptase (Human immunodeficiency virus 1) (UniProt Q72547); test: Binding affinity to HIV1 reverse transcriptase treated for 3 mins by surface plasmon resonance
[10] = biological target: T1, Human immunodeficiency virus type 1 reverse transcriptase (Human immunodeficiency virus 1, UniProt Q72547); test: Inhibition of wild type HIV1 free reverse transcriptase
[11] = biological target: T1, Human immunodeficiency virus type 1 reverse transcriptase; test: Inhibition of wild type HIV1 reverse transcriptase-DNA binary complex
[12] = biological target: T1, Human immunodeficiency virus type 1 reverse transcriptase; test: Inhibition of wild type HIV1 reverse transcriptase-DNA-dNTP ternary complex
[13] = biological target: T2, Human immunodeficiency virus type 1 reverse transcriptase (Human immunodeficiency virus 1, UniProt Q72547, K103N); test: Inhibition of HIV1 recombinant free reverse transcriptase K103N mutant expressed in Escherichia coli BL21
[14] = biological target: T2, Human immunodeficiency virus type 1 reverse transcriptase; test: Inhibition of HIV1 recombinant reverse transcriptase K103N mutant-DNA binary complex expressed in Escherichia coli BL21
[15] = biological target: T2, Human immunodeficiency virus type 1 reverse transcriptase; test: Inhibition of HIV1 recombinant reverse transcriptase K103N mutant-DNA-dNTP ternary complex expressed in Escherichia coli BL21

Ka [9] [×10⁴ /M/s] | Compound | EC50 [1] [nM] | EC50 [2] [nM] | EC50 [3] [nM] | EC50 [4] [nM] | CC50 [5] [nM] | ID50 [6] [nM] | ID50 [7] [nM] | ID50 [8] [nM] | Ki [10] [nM] | Ki [11] [nM] | Ki [12] [nM] | Ki [13] [nM] | Ki [14] [nM] | Ki [15] [nM]
 | COc1ccc([C@@H]2C[C@H]2CSc2nc([C@@H](C)c3c(F)cccc3F)c(C)c(=O)[nH]2)cc1 | 4.9 | 2550 | 520 | 190 | 47200 | 300 | 600 | 6000 |  |  |  |  |  | 
 | COc1ccc(/C=C/CSc2nc([C@@H](C)c3c(F)cccc3F)c(C)c(=O)[nH]2)cc1 |  |  |  |  |  | 600 | 7010 | 27800 |  |  |  |  |  | 
 | COc1ccc(C2CC2CSc2nc(C(C)c3c(F)cccc3F)c(C)c(=O)[nH]2)cc1 (racemic) | 0.6 | 520 | 160 | 45 | 37300 | 40 | 3000 | 6000 |  |  |  |  |  | 
 | O=C1Nc2ccc(Cl)cc2[C@@](C#CC2CC2)(C(F)(F)F)O1 [EFAVIRENZ] |  |  | 8 | 3 | > 320 |  |  |  |  |  |  |  |  | 
 | Cc1c([C@H](C)c2c(F)cccc2F)nc(SC/C=C/c2ccccc2)[nH]c1=O |  |  |  |  |  | 10 | 470 | 2990 |  |  |  |  |  | 
1 | COc1ccc(/C=C/CSc2nc(C(C)c3c(F)cccc3F)c(C)c(=O)[nH]2)cc1 (racemic) |  |  |  |  |  |  |  |  |  |  |  |  |  | 
 | Cc1ccnc2c1NC(=O)c1cccnc1N2C1CC1 [NEVIRAPINE] |  |  | > 7500 | > 7500 | > 7500 |  |  |  |  |  |  |  |  | 
0.8 | Cc1cc(C#N)cc(C)c1Oc1nc(Nc2ccc(C#N)cc2)nc(N)c1Br |  |  |  |  |  |  |  |  |  |  |  |  |  | 
 | COc1ccc([C@H]2C[C@@H]2CSc2nc([C@H](C)c3c(F)cccc3F)c(C)c(=O)[nH]2)cc1 | 10 | 3710 | 2700 | 700 | > 56200 | 40 | 400 | 900 | 40 | 30 | 40 | 600 | 400 | 300
 | COc1ccc([C@H]2C[C@@H]2CSc2nc([C@@H](C)c3c(F)cccc3F)c(C)c(=O)[nH]2)cc1 | 90 | 5510 | 7240 | 1080 | > 56200 | 120 | 830 | 2300 |  |  |  |  |  | 

Compound | Ka [9] [×10⁴ /M/s] | EC50 [1] [nM] | EC50 [2] [nM] | EC50 [3] [nM] | EC50 [4] [nM] | CC50 [5] [nM] | ID50 [6] [nM] | ID50 [7] [nM] | ID50 [8] [nM] | Ki [10] [nM] | Ki [11] [nM] | Ki [12] [nM] | Ki [13] [nM] | Ki [14] [nM] | Ki [15] [nM]
COc1ccc([C@@H]2C[C@H]2CSc2nc([C@H](C)c3c(F)cccc3F)c(C)c(=O)[nH]2)cc1 | 1 | 0.07 | 36 | 13 | 1.5 | 14600 | 20 | 40 | 800 | 10 | 8 | 9 | 65 | 40 | 30
